# Shown are actives, neighbours in structure and some others; about 2.9% of the full set was active somewhere.
# Apaf1 inhib = human Apaf-1 inhibition. O14727. reconstituted apoptosome caspase-3 activity, DEVD-Rh110 fluorescence. inhibition, % at 20 µM. 0.71% of 330,000 active; active = inhibition of at least 40% at 20 µM;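 note: plate controls were DMSO wells for no effect and DEVD-CHO caspase inhibitor wells for full effect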
#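 Material: biochemical Apaf-1 apoptosome reconstitution. Medium: Hepes buffer, pH 7.5. Also added: cytochrome c activation, bis-DEVD rhodamine 110 substrate. Timing: 30 min compound preincubation, 50 min activation, room temperature. Measured by: rhodamine 110 fluorescence at Ex 480/Em 540 nm.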
# MEKK2wt PB1 HTS = raises or lowers MEK5 binding to wildtype human MEKK2 PB1 domain. Q9Y2U5. bead flow cytometry, Alexa488-MEK5 binding to MEKK2 WT; actives lie on both sides. binding response (% of control), % at 10 µM. 1.1% of 290,000 active. AID 1531; in the data active = binding response below about 67% or above about 130%
# MEKK3 PB1 HTS = modulators (inhibitors or enhancers) of MEK5 binding to human MEKK3 PB1 domain | AID 1529 | binding response (% of control), % at 10 µM | Q99759 | 1.4% of 290,000 active | bead-based flow cytometry, Alexa488-MEK5 binding to MEKK3; actives lie on both sides; 0 = blocked by unlabeled MEK5, 100 = vehicle;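 active = binding response more than 3 SD above or below the average of its plate-row segment, actives on both sides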;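 note: Alexa488 bead fluorescence after subtracting the streptavidin-only scavenger bead signal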
# MEKK2mut PB1 HTS = signal of MEK5 binding to mutant human MEKK2 PB1 domain | AID 1530 | percent response, % at 10 µM | bead flow cytometry, Alexa488-MEK5 binding to MEKK2 mutant | 0.35% of 290,000 active; in the data active = percent response above about 24%, passing the limit was not always enough
# UBC13 inh = human UBC13 polyubiquitination inhibition. P61088. UBC13 polyubiquitin chain formation, TR-FRET. inhibition, % at 20 µM. 0.47% of 330,000 active. AID 485273; in the data active = inhibition above about 45%, passing the limit was not always enough
# Target sequence (P61088 whole entry, looked up): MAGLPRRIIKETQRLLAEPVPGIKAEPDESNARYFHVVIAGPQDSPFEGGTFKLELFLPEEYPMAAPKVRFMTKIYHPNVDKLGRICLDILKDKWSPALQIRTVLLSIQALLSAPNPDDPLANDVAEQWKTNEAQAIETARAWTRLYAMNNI
# Casp3 UBC13 ctr = inhibits human caspase-3 in UBC13 counter-screen. shares compounds with UBC13 inh. Recombinant caspase-3, Caspase-Glo 3/7 luminescence, 60 min. 4% of 1,400 active. AID 488856. inhibition, % at 20 µM;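 active = mean inhibition across replicates above about 26%, limit read from the data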;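 note: plate controls were DMSO with caspase-3 for no effect and DMSO wells lacking enzyme for full effect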
# Target sequence (P42574 whole entry, looked up): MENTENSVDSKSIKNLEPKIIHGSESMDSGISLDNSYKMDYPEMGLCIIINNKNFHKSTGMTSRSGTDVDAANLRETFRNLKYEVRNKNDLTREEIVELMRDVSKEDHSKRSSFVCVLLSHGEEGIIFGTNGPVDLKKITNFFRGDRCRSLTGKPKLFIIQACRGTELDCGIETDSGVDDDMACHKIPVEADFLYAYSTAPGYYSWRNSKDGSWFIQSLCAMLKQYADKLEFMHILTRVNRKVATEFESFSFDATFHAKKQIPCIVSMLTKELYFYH
# UBC13 conf = confirmation of human UBC13 polyubiquitin inhibitors; inhibition, % at 10 µM; shares compounds with UBC13 inh; 68% of 1,400 active; UBC13 polyubiquitination, TR-FRET, biochemical; in the data active = inhibition above about 45%
# Apaf-1 inh conf = confirmation of Apaf-1 inhibitors | reconstituted apoptosome, caspase-3 DEVD-Rh110 fluorescence | inhibition, % at 20 µM | 25% of 1,800 active | shares compounds with Apaf1 inhib | AID 504614;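 active = mean inhibition of at least 40% at 20 µM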;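 note: plate controls were DMSO wells for no effect and DEVD-CHO caspase inhibitor control wells for full effect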
# Rh110 quench = counter-screen for Apaf-1 inhibitors: fluorescence interference | shares compounds with Apaf1 inhib | Rh110 fluorescence interference, quenched caspase reaction | activation (fluorescence interference), % at 20 µM | 1,800 tested, under 10 active | AID 504615;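 active = signal rise of 40% or more at 20 µM, treated as a fluorescence artifact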
# Fluor interf inh = Apaf-1 inhibitor counter-screen fluorescence artifact; IC50, µM; AID 588538; 460 tested, under 10 active; shares compounds with Apaf1 inhib; fluorescence interference counterscreen, Apaf-1 assay format; call rule not given here
# Active calls of the source: *; nt = no result given.
SMILES,Apaf1 inhib,MEKK2wt PB1 HTS,MEKK3 PB1 HTS,MEKK2mut PB1 HTS,UBC13 inh,Casp3 UBC13 ctr,UBC13 conf,Apaf-1 inh conf,Rh110 quench,others
O=C(c1cc(COc2c(F)cccc2F)on1)N1CCC(c2ccccc2F)C1 (centres undefined),24,97,103,-1,0,nt,nt,nt,nt,
Cc1ccc(C(C(=O)NCC2CCCO2)N(C(=O)c2snc(C(N)=O)c2N)c2ccc3c(c2)OCCO3)cc1 (centres undefined),26,92,97,-2,56*,1,79*,nt,nt,
CCCCCc1ccc(OCCCC[n+]2cccc(C)c2)c(CCCCC)c1,61*,124,72,-10,59*,-3,90*,40*,9,Fluor interf inh=>100
Cc1noc(/C=C/c2cccnc2)c1[N+](=O)[O-],7,106,105,9,0,nt,nt,nt,nt,
CCOC(=O)c1cnc2ccccc2c1NCCO,-15,99,87,-3,2,nt,nt,nt,nt,
Cc1nn(-c2ccccc2)c(C)c1NC(=O)COc1cc(F)ccc1[N+](=O)[O-],1,nt,nt,nt,-7,nt,nt,nt,nt,
CCOc1ncccc1C(=O)OCC(=O)c1cccc(Br)c1,10,90,82,-7,8,nt,nt,nt,nt,
COc1ccc(C(C)(C)C)cc1NC(=O)CNc1cccc2ccccc12,44*,106,111,1,-60,nt,nt,29,7,
Cc1ccc(N(C(=O)c2ccc3c(c2)OCO3)C2C=CS(=O)(=O)C2)cc1C (centres undefined),5,105,107,2,-10,nt,nt,nt,nt,
CCC[C@@H](CN1CCC[C@H]1CN1C(N)=NC[C@H]1C(C)C)N1C[C@@H](Cc2ccccc2)N(CCCC2CCCC2)C1=N,46*,nt,nt,nt,65*,-3,47*,13,0,
C#CCOCCOCCOCCNc1nc(N2CCN(C(=O)C(CCC(=O)O)n3cc(C(N)CC(C)C)nn3)CC2)nc(N2CCN(C(=O)C(Cc3cc4ccccc4[nH]3)n3cc(C(N)Cc4ccc(O)cc4)nn3)CC2)n1 (centres undefined),7,131,105,19,10,nt,nt,nt,nt,
COc1ccc(C(CNC(=O)COc2c(C)cc(C)cc2C)N2CCOCC2)cc1 (centres undefined),66*,nt,nt,nt,51*,-1,29,45*,7,Fluor interf inh=>100
CC(C)C[C@@H]1CN=C(N)N1C[C@@H]1CCCN1C[C@@H](C(C)C)N1C[C@@H](Cc2ccccc2)N(CCCC2CCCC2)C1=N,55*,nt,nt,nt,78*,-4,76*,13,-1,
CCN1CCN(S(=O)(=O)c2ccc(Cl)c(C(=O)N(C)Cc3cccs3)c2)CC1,58*,nt,nt,nt,49*,-3,55*,31,1,
COc1ccc(-c2cn(Cc3ccc(C)cc3)nn2)cc1,9,88,93,-9,5,nt,nt,nt,nt,
O=C(N[C@@H]1CCC(=O)N(CC[C@H](Oc2ccccc2)c2ccccc2)CC1)OCc1ccccc1,23,98,100,0,18,nt,nt,nt,nt,
COc1ccc(NS(=O)(=O)c2ccc(C)c(NC(=O)CN3C(=O)NC4(CCCC4)C3=O)c2)cc1,82*,nt,nt,nt,106*,0,55*,58*,2,Fluor interf inh=>100
C=C(C)[C@@H]1CC=C(CN2CCC(CCOC)(C(=O)OCC)CC2)CC1,-2,92,102,-14,4,nt,nt,nt,nt,
C#CCOCCOCCOCCNc1nc(N2CCN(C(=O)[C@H](CCCCN)n3cc([C@@H](N)[C@H](C)CC)nn3)CC2)nc(N2CCN(C(=O)[C@H](CCCCN)n3cc([C@@H](N)CC(N)=O)nn3)CC2)n1,44*,nt,nt,nt,99*,-1,107*,0,-3,
CC(C)NCC(O)COc1ccc(Br)cc1 (centres undefined),13,103,101,-1,-9,nt,nt,nt,nt,
O=C(O)CSc1nnc(-c2ccccc2Br)n1-c1cccc(C(F)(F)F)c1,6,99,101,3,-14,nt,nt,nt,nt,
COC(=O)C1=C(C)N(CC2CC2)C(=NCc2cccc(C(F)(F)F)c2)N[C@H]1c1ccccc1,57*,nt,nt,nt,66*,3,75*,14,12,
COc1ccc2sc(N(CCCN(C)C)C(=O)c3ccc(S(=O)(=O)N4CCc5ccccc5C4)cc3)nc2c1,37,nt,nt,nt,75*,0,110*,nt,nt,
CCn1ccnc1CNC(=O)c1ccc2oc(C(C)C)nc2c1,-2,106,98,6,3,nt,nt,nt,nt,
O=Cc1cn(CCOc2ccccc2F)c2ccccc12,3,99,103,3,4,nt,nt,nt,nt,
SMILES,Apaf1 inhib,MEKK2wt PB1 HTS,MEKK3 PB1 HTS,MEKK2mut PB1 HTS,UBC13 inh,Casp3 UBC13 ctr,UBC13 conf,Apaf-1 inh conf,Rh110 quench,others
NC(=O)[C@H](Cc1cc2ccccc2s1)NC(=O)[C@@H]1CC2(CC(c3cccc(NC(=O)[C@@H]4CCC(=O)N4)c3)=NO2)CN1C(=O)/C=C/c1c(F)cccc1Cl (some centres undefined),47*,106,103,3,-16,nt,nt,16,13,
COc1ccccc1NC(=O)CSc1nc2ccccc2n1C(C)=O,-3,106,106,8,46*,-1,28,nt,nt,
COC(=O)C1=C(C)N(Cc2ccccc2)C(=NCc2cccc(C(F)(F)F)c2)N[C@H]1c1cccc(C(F)(F)F)c1,74*,nt,nt,nt,90*,4,94*,33,12,
CC[C@@H](C)[C@@H]1CN([C@@H](CN2CCC[C@H]2CN2C(N)=NC[C@H]2C(C)C)C(C)C)C(=N)N1CCc1ccc(Cl)c(Cl)c1,51*,nt,nt,nt,75*,-2,61*,16,6,
COc1ccc(-c2sc3cc4c(cc3c2C#CC2(N)CCCCC2)OCO4)cc1,72*,nt,nt,nt,85*,2,89*,35,8,
Cc1ccc2nc(N(CCCN(C)C)C(=O)c3ccc(S(=O)(=O)N4CCc5ccccc5C4)cc3)sc2c1,53*,223*,113,55*,78*,-6,110*,20,7,
COc1ccc(S(=O)(=O)NCc2ccco2)cc1C(=O)N1CCOCC1,-5,99,97,-6,4,nt,nt,nt,nt,
CCCCN1C(=N)N([C@@H](CCC)CN2CCC[C@H]2CN2C(N)=NC[C@@H]2Cc2ccccc2)C[C@H]1[C@H](C)CC,34,nt,nt,nt,37,nt,nt,nt,nt,
CC[C@@H](C)[C@@H]1CN([C@@H](C)CN2CCC[C@H]2CN2C(N)=NC[C@@H]2Cc2ccccc2)C(=N)N1CCc1ccc(Cl)c(Cl)c1,71*,nt,nt,nt,76*,2,70*,6,6,
Cc1occc1C(=O)Nc1nnc(-c2cccs2)s1,-3,91,99,-7,2,nt,nt,nt,nt,
O=C(Cn1nc(CNc2ccc(Cl)cc2)[n+]2c1CCCCC2)c1ccc(Br)cc1,25,120,99,0,42,nt,nt,nt,nt,
COc1cc(C(CCN2CCN(c3ccccc3)CC2)c2c(OC)cc(OC)c3c(C)cc(=O)oc23)cc(OC)c1OC (centres undefined),30,101,108,12,-14,nt,nt,nt,nt,
CCCCCCCCCCCCC/C=C/[C@@H](O)[C@@H](N)CO,79*,nt,nt,nt,108*,-3,114*,37,18,
CC(C(=O)Nc1ccc([N+](=O)[O-])cc1)N1CCN(C/C=C/c2ccccc2)CC1 (centres undefined),2,106,104,1,18,nt,nt,nt,nt,
